Columns and labels:
Cytochrome P450 2C8 = biological target: T1, Cytochrome P450 2C8 (Homo sapiens, UniProt P10632); test: Inhibition of CYP2C8 (unknown origin); type: ADME
T1 sequence (P10632 whole entry): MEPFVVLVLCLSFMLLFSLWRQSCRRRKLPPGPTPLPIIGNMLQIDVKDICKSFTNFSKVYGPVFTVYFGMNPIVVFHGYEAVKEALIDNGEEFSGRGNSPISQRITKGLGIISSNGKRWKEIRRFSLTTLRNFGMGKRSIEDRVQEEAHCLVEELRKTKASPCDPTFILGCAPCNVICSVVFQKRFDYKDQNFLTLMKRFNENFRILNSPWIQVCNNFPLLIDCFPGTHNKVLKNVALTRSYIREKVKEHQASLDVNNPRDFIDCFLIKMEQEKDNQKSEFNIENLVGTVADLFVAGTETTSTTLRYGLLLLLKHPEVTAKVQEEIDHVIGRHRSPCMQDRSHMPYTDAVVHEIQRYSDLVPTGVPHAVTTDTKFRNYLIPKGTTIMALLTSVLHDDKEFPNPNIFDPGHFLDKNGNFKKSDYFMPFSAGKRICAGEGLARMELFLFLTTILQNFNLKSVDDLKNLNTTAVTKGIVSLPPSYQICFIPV

Cytochrome P450 3A4 = Cytochrome P450 3A4 (Homo sapiens, UniProt P08684); test: Inhibition of CYP3A4 (unknown origin); type: ADME
Cytochrome P450 3A4, sequence (P08684 whole entry): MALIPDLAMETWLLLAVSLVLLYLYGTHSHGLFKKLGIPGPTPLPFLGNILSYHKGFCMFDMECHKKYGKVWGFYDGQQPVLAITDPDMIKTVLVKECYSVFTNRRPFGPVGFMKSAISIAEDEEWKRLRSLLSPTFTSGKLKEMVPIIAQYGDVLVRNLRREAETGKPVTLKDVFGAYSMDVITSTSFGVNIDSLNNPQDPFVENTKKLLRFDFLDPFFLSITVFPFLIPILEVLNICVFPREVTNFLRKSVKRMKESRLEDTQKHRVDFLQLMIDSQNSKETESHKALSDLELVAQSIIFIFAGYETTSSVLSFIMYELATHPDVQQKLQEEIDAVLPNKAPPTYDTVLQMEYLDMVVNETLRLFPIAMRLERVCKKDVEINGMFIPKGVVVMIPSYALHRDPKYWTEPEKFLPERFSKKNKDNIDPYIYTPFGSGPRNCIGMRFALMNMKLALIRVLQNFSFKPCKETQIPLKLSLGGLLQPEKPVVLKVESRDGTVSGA

HT-29 [1] = test: Antiproliferative activity against human HT-29 cells after 72 hrs by CellTiter-Glo assay; details: HT-29, 72 h
[2] = Inhibition of CYP450 (unknown origin); type: ADME; details: human
[3] = Clearance in rat; type: ADME; details: in vivo
Method in brief: (§1)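 Rats dosed at about 1.0 mg/kg IV in 30% β-cyclodextrin in 0.05 M MSA, pH 3, and about 5.0 mg/kg orally in 0.5% methylcellulose. Clearance from the IV arm; oral bioavailability from comparison of the two routes.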

[4] = Oral bioavailability in rat; type: ADME, organism-based; details: in vivo; method in brief: as §1
Mus musculus [5] = test: Toxicity in mouse xenografted with human HT-29 cells assessed as body weight loss at 45 mg/kg, iv 1/time/week x 1 cycle relative to control; type: organism-based; details: in vivo
Method in brief: (§2)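 Mice bearing HT-29 xenografts given 45 mg/kg IV once weekly for one cycle. Efficacy expressed as tumour T/C (%) versus control; tolerability as percent body weight loss.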

[6] = AUCextrapolated in mouse at 1 mg/kg, iv; type: ADME, organism-based; details: in vivo
Method in brief: (§3)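 Female mice dosed intravenously at 1 mg/kg. Plasma concentration–time data used to derive Cmax, T1/2, MRT, AUC0-t, extrapolated AUC, clearance and steady-state volume of distribution.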

[7] = AUC (0 to t) in mouse at 5 mg/kg, po; type: ADME, organism-based; details: in vivo
Method in brief: (§4)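 Female mice given 5 mg/kg orally. Oral exposure (Cmax, Tmax, T1/2, MRT, AUC0-t, extrapolated AUC) measured, and bioavailability taken relative to the 1 mg/kg IV arm.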

[8] = Mean residence time in mouse at 1 mg/kg, iv; type: ADME, organism-based; details: in vivo; method in brief: as §3
Mus musculus [9] = test: Bioavailability in mouse at 5 mg/kg, po; details: in vivo
[10] = Mean residence time in mouse at 5 mg/kg, po; type: ADME, organism-based; details: in vivo; method in brief: as §4
[11] = Volume of distribution at steady state in mouse at 1 mg/kg, iv; type: ADME, organism-based; details: in vivo, read-out: Vdss; method in brief: as §3
[12] = Cmax in mouse at 5 mg/kg, po; type: ADME, organism-based; set-up: dose 5 mg/kg, route oral; details: in vivo; method in brief: as §4
[13] = Tmax in mouse at 5 mg/kg, po; type: ADME, organism-based; details: in vivo; method in brief: as §4
[14] = Half life in mouse at 1 mg/kg, iv; type: ADME, organism-based; details: in vivo; method in brief: as §3
[15] = Oral bioavailability in mouse at 5 mg/kg; type: ADME, organism-based; details: in vivo; method in brief: as §4
[16] = Clearance in mouse at 1 mg/kg, iv; type: ADME, organism-based; details: in vivo; method in brief: as §3
[17] = Cmax in mouse at 1 mg/kg, iv; type: ADME, organism-based; set-up: dose 1 mg/kg, route intravenous; details: in vivo; method in brief: as §3
[18] = Half life in mouse at 5 mg/kg, po; type: ADME, organism-based; details: in vivo; method in brief: as §4
HT-29 [19] = test: Antitumor activity against human HT-29 cells xenografted in mouse assessed as tumor growth inhibition at 45 mg/kg, iv 1/time/week x 1 cycle relative to control; type: functional; method in brief: as §2
[20] = AUC (0 to t) in mouse at 1 mg/kg, iv; type: ADME, organism-based; details: in vivo; method in brief: as §3
[21] = AUCextrapolated in mouse at 5 mg/kg, po; type: ADME, organism-based; details: in vivo; method in brief: as §4
hERG (KCNH2) = hERG (KCNH2) (Homo sapiens, UniProt Q12809); test: Inhibition of human ERG at 10 uM relative to control
hERG (KCNH2), sequence (Q12809 whole entry): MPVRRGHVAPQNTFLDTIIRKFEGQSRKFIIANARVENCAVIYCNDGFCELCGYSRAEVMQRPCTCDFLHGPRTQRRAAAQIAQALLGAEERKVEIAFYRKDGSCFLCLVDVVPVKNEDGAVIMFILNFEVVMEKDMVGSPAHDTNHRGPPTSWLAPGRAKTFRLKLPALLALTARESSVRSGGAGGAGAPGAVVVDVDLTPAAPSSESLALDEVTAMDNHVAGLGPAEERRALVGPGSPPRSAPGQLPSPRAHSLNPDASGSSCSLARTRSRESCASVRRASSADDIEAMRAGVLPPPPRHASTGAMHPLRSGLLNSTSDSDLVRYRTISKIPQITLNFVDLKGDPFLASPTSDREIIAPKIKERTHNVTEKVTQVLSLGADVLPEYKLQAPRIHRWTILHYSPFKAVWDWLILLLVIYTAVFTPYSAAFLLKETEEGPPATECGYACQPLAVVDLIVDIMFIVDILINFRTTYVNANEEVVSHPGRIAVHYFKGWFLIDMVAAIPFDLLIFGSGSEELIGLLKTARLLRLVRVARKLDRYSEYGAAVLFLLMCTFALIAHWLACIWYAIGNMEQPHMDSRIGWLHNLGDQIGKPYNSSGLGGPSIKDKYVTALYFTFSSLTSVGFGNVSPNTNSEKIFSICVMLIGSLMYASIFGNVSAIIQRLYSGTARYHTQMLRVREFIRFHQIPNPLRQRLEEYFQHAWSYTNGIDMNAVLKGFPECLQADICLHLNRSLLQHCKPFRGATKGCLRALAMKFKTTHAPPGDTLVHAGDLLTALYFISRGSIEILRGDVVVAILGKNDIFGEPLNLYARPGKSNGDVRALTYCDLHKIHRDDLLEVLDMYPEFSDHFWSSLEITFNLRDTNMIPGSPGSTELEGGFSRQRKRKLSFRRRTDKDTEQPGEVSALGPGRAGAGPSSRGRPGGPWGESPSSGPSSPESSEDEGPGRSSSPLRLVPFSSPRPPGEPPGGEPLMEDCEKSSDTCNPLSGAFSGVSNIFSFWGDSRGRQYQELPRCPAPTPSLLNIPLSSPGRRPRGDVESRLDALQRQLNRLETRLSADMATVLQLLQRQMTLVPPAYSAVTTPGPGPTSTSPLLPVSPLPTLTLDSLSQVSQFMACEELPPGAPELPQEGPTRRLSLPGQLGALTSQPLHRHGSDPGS

## CC[C@@H]1c2c(C#N)ncn2-c2cnc(Nc3cc(F)c(C(=O)NC4CCN(C)CC4)cc3OC)nc2N1C1CCCCC1
Cytochrome P450 2C8
  IC50: < 10000 nM
Cytochrome P450 3A4
  IC50: < 10000 nM
HT-29 [1]
  EC50: 2 nM

## CC[C@@H]1c2c(C#N)ncn2-c2cnc(Nc3cc(F)c(C(=O)NC4CN(C)C4)cc3OC)nc2N1C(C)C
HT-29 [1]
  EC50: 3 nM
[2]
  inhibition (INH): Not Active

## CC[C@@H]1c2c(C(=O)N(C)O)ncn2-c2cnc(Nc3ccc(C(=O)NC4CCN(C)CC4)cc3OC)nc2N1C1CCCC1
HT-29 [1]
  EC50: 60 nM

## CC[C@@H]1c2c(C(N)=O)ncn2-c2cnc(Nc3ccc(C(=O)NC4CCN(C)CC4)cc3OC)nc2N1C1CCCC1
HT-29 [1]
  EC50: 20 nM

## CCNC(=O)c1ncn2c1[C@@H](CC)N(C1CCCC1)c1nc(Nc3ccc(C(=O)NC4CCN(C)CC4)cc3OC)ncc1-2
HT-29 [1]
  EC50: 100 nM

## CC[C@@H]1c2c(CO)ncn2-c2cnc(Nc3ccc(C(=O)NC4CCN(C)CC4)cc3OC)nc2N1C1CCCC1
HT-29 [1]
  EC50: 30 nM

## CC[C@@H]1c2c(C#N)ncn2-c2cnc(Nc3cc(F)c(C(=O)NC4CCN(C)CC4)cc3OC)nc2N1C1CCCC1
Cytochrome P450 2C8
  IC50: < 10000 nM
Cytochrome P450 3A4
  IC50: < 10000 nM
[3]
  clearance: 28 mL/min/kg
HT-29 [1]
  EC50: 1 nM
[4]
  bioavailability: 49%

## CC[C@@H]1c2c(C#N)ncn2-c2cnc(Nc3ccc(C(=O)NC4CCN(C)CC4)cc3OC)nc2N1C1CCCC1
Cytochrome P450 3A4
  IC50: < 10000 nM
[3]
  clearance: 76 mL/min/kg
HT-29 [1]
  EC50: 2.7 to 3 nM
[4]
  bioavailability: 0%

## CC[C@@H]1c2c(C#N)ncn2-c2cnc(Nc3cc(F)c(C(=O)NC4CCN(C)CC4)cc3OC)nc2N1C(C)C
HT-29 [1]
  EC50: 4 nM
[4]
  bioavailability: 47%
[2]
  inhibition (INH): Not Active

## CC[C@@H]1c2c(C(=O)O)ncn2-c2cnc(Nc3ccc(C(=O)NC4CCN(C)CC4)cc3OC)nc2N1C1CCCC1
HT-29 [1]
  EC50: 400 nM

## CC[C@@H]1c2c(C#N)ncn2-c2cnc(Nc3ccc(C(=O)NC4CCN(C)CC4)cc3OC)nc2N1C(C)C
HT-29 [1]
  EC50: 6 nM
[4]
  bioavailability: 0.5%
[2]
  inhibition (INH): Not Active

## CC[C@@H]1c2c(C#N)ncn2-c2cnc(Nc3cc(F)c(C(=O)N[C@H]4CC[C@H](N5CCN(CC6CC6)CC5)CC4)cc3OC)nc2N1C(C)C
Mus musculus [5]
  Activity: 5.5%
[6]
  AUC: 1010 ng·h/mL
[7]
  AUC(0-t): 3900 ng·h/mL
[8]
  MRT: 6.5 h
HT-29 [1]
  EC50: 22 nM
Mus musculus [9]
  F: 100%
[10]
  MRT: 13 h
[11]
  Vd: 8.9 L/kg
[12]
  Cmax: 354 ng/mL
[13]
  Tmax: 4 h
[14]
  half-life: 4.7 h
[15]
  bioavailability: 101%
[4]
  bioavailability: 100%
[16]
  clearance: 22.7 mL/min/kg
[17]
  Cmax: 258 ng/mL
[2]
  inhibition (INH): Not Active
[18]
  half-life: 8.5 h
HT-29 [19]
  T/C: 54.6%
[20]
  AUC(0-t): 713 ng·h/mL
[21]
  AUC: 4590 ng·h/mL

## CCOC(=O)c1ncn2c1[C@@H](CC)N(C1CCCC1)c1nc(Nc3ccc(C(=O)NC4CCN(C)CC4)cc3OC)ncc1-2
HT-29 [1]
  EC50: 9 nM

## CC[C@@H]1c2c(C#N)ncn2-c2cnc(Nc3cc(F)c(C(=O)NC4CCN(CC)CC4)cc3OC)nc2N1C(C)C
HT-29 [1]
  EC50: 3 nM
hERG (KCNH2)
  inhibition at 10 µM: 37%
[2]
  inhibition (INH): Not Active

— ChEMBL document CHEMBL3994646, “Structure-based design and SAR development of 5,6-dihydroimidazolo[1,5-f]pteridine derivatives as novel Polo-like kinase-1 inhibitors” (Bioorg Med Chem Lett, 2017)
